High-throughput results: PubChem, several laboratories
SENP7 block – SENP7 protease inhibitors, primary screen, biochemical, luminescence, uHTS; hit rate 1.5% among 330,000; inhibition, % at 5 µM; recombinant SENP7, Z-RLRGG-aminoluciferin luminescence, 40 min;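 active = inhibition above about 50% at the single test dose, limit read from the data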
SENP1 inh – human SENP1 catalytic domain inhibitors, primary screen, biochemical, FRET, uHTS | recombinant SENP1 catalytic domain, CyPet-SUMO1-YPet FRET cleavage | hit rate 0.21% among 360,000 | AID 624204, 2012 | inhibition, % at 10 µM;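 active = inhibition at least 30% at 10 µM, raw YFP signal under a set limit, fluorescence ratio 0.5 to 1.5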
Target sequence (Q9P0U3 419-644 limits assumed): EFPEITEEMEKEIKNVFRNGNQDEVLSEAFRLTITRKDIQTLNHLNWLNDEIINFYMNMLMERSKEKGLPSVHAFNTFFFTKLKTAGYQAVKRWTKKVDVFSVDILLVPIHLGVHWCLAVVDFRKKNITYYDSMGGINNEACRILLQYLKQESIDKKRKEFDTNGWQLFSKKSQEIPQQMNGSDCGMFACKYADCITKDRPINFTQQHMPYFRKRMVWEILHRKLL
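Material – human SENP1 catalytic domain · Input – SENP1 enzyme, 20 pM final · Compound dosing – single concentration of 10 µM compound, 0.5% DMSO final · Timing – enzyme reaction for 50 min at room temperature, dark · Measured by – FRET fluorescence in CFP and YFP emission channels · Control set – no-enzyme wells low, DMSO-plus-enzyme wells high control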
SENP8 block-1 – human SENP8 protease inhibitors, primary screen, biochemical, fluorescence, Nedd8 protein substrate, uHTS. recombinant SENP8. inhibition, % at 20 µM. hit rate 0.64% among 360,000; in the data active = inhibition mostly above about 40%, no sharp cut-off; inactive = mostly below about 27%
Target sequence (Q96LD8 whole entry, looked up): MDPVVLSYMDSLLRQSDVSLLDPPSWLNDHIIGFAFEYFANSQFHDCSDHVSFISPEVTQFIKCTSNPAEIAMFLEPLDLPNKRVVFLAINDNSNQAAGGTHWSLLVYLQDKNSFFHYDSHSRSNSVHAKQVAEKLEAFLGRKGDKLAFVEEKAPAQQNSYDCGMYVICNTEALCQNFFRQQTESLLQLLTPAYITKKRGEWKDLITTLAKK
SENP8 block-2 – SENP8 protease inhibitors, primary screen, biochemical, luminescence | inhibition, % at 10 µM | purified SENP8, Z-RLRGG-aminoluciferin cleavage | hit rate 1.2% among 330,000 | Sentrin-specific protease 8 (Homo sapiens), Q96LD8; in the data active = inhibition above about 50%
Platelet DG rel – inhibitors of platelet dense granule secretion, primary screen, cell-based, MLPCN, human platelets. human platelet-rich plasma, SFLLRN dense granule ATP release, luminescence. inhibition, %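 (compounds screened at 7.5 µM in platelet-rich plasma)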. hit rate 0.22% among 300,000. AID 1663, 2009;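 active = mean replicate score, as percent of positive control, at or above 50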
SENP6 inh – SENP6 protease inhibitors, primary screen, biochemical, luminescence, uHTS; Recombinant SENP6 catalytic domain, aminoluciferin luminescence; Sentrin-specific protease 6 (Homo sapiens), Q9GZR1; hit rate 1.8% among 330,000; inhibition, % at 10 µM;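 active = inhibition above about 50% at the single tested dose, limit read from the data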
SENP8 conf – human SENP8 protease inhibitors, confirmation, biochemical, Nedd8 protein substrate, single concentration; inhibition, % at 25 µM; shares compounds with SENP8 block-1; AID 624319, 2012; hit rate 15% among 1,400; purified SENP8, Nedd8-AMC/pro-Nedd8 cleavage fluorescence, 30 min; in the data active = inhibition mostly above about 39%, no sharp cut-off; inactive = mostly below about 34%
A number is an active result; . = inactive; ? = inconclusive; / = not tested or not shown. Shown are actives, neighbours in structure and some others; about 2.6% of the full set was active somewhere.

SMILES	SENP7 block	SENP1 inh	SENP8 block-1	SENP8 block-2	Platelet DG rel	SENP6 inh	SENP8 conf
COc1ccc(-n2c(O)c(C=NCc3ccccn3)c3ccccc3c2=O)c(OC)c1	.	.	41	.	.	.	.
COc1ccc(NCc2nnc(SCC(=O)Nc3ccccc3OC)o2)cc1	.	.	46	.	.	.	.
COc1ccccc1C(=O)O/N=C(\N)c1ccc(Cl)cc1	.	.	.	.	.	.	/
CN(C(=O)c1cccc(C(F)(F)F)c1)C1CCCc2ccccc21 (centres undefined)	.	.	.	.	.	.	/
COc1ccc(OC)c(C=C2CCc3ccccc3C2=O)c1	/	.	.	/	/	/	/
CC(C)(C)NC(=O)C(c1cccc2ccccc12)n1c(=O)c(-c2cc3ccccc3[nH]2)nc2ccccc21 (centres undefined)	/	.	.	/	/	/	/
CN(C)c1cc[n+](/C(C(=S)Nc2ccc(SC(F)F)cc2)=C(/[O-])c2ccccc2)cc1	.	.	44	.	.	.	.
Cc1ccccc1-c1cnc(C(O)c2ccc(-c3ccccc3)cc2)[nH]1 (centres undefined)	/	.	41	/	/	/	.
CCOC(=O)C1C(=O)CC(C)(O)C(C(=O)OCC)C1c1ccc([N+](=O)[O-])cc1 (centres undefined)	.	.	46	.	.	.	.
COc1ccc(Cc2nc3ccc(C(=O)NCC(C)(C)OC)cc3o2)cc1	.	.	.	.	.	.	/
O=C(Cc1n[nH]c(=O)[nH]c1=O)N/N=C/c1ccccc1	.	.	.	.	.	.	/
Cc1nc(-c2cc(-c3nc(-c4ccc(C(F)(F)F)cc4)no3)no2)cs1	.	.	.	.	.	.	/
CCC(NC(=S)NCc1ccccc1)C(=O)O (centres undefined)	.	.	48	.	.	.	.
Clc1ccc(CSc2nnc(-c3ccc4c(c3)OCO4)o2)cc1	.	.	.	.	.	.	/
c1coc(-c2nnc(-c3cccs3)o2)c1	.	.	.	.	.	.	/
Cc1ccc(NNC(=O)Nc2ccc(Cl)cc2)nn1	.	.	48	.	.	.	.
Oc1ccc(N=Nc2n[nH]c(-c3ccc(Br)cc3)n2)cc1	/	.	.	/	.	/	/
Cc1cc(C)c2nc(NC(=O)c3ccc([N+](=O)[O-])o3)sc2c1	.	.	.	.	.	.	/
COc1ccc(CCN2C(=O)CC(NCCc3ccc(S(N)(=O)=O)cc3)C2=O)cc1OC (centres undefined)	.	.	40	.	.	.	.
CCCN1C2=C(C(=O)CC(C)(C)C2)C(c2ccc(F)cc2)C2=C1c1ccccc1C2=O (centres undefined)	.	.	.	.	.	.	/
COc1cc(OC)c(C=CC(=O)c2ccccc2O)c(OC)c1	/	.	42	/	/	/	.
O=C(NCc1ccccc1Cl)[C@H]1CCCN1C(=O)[C@H]1CCCN1C(=O)c1cccs1	/	.	.	/	/	/	/
COc1ccc(OC)c(NC(=O)CSc2nc(=O)n(CCN3CCOCC3)c3c2CCCC3)c1	.	.	.	.	.	.	/
COc1cc(NCCCNC(C)C)c2nccc(C)c2c1	/	.	65	/	/	/	48
O=C(N/N=C/c1ccccc1)c1cccc2ccccc12	.	.	.	.	.	.	/
SMILES	SENP7 block	SENP1 inh	SENP8 block-1	SENP8 block-2	Platelet DG rel	SENP6 inh	SENP8 conf
CCN(CC)S(=O)(=O)c1ccc(N=Nc2cc(C)cc(Br)c2O)cc1	.	.	.	.	.	.	/
O=c1c2ccccc2c(C=NCc2ccccn2)c(O)n1-c1ccccc1	.	.	26	.	.	.	.
COC(=O)N1CCCCC1c1cc(C(=O)N2CCOCC2)no1 (centres undefined)	/	.	.	/	/	/	/
O=C1NC(=O)C2(CCCCCC2)N1	/	.	.	/	/	/	/
N#CC(c1ccc(Cl)nn1)c1ccccc1Cl (centres undefined)	.	.	41	.	.	.	.
CC(=O)O[C@H]1C[C@@]2(O)[C@@H](OC(=O)c3ccccc3)C3[C@@](C)([C@@H](O)C[C@H]4OC[C@@]34OC(C)=O)[C@@H](O)[C@H](OC(C)=O)C(=C1C)C2(C)C (some centres undefined)	.	.	43	.	.	.	.
CC(C)CCNC(=O)C1(c2cccs2)CCOCC1	.	.	41	.	.	.	.
COc1ccc(C(=O)Nc2nnc(SCC(=O)Nc3ccc(NC(C)=O)cc3)s2)c(OC)c1	.	.	.	.	.	.	/
Cc1[nH]c2ccccc2c1/C=C/c1cc[n+](C)cc1	/	.	44	/	.	/	.
O=[N+]([O-])c1cc(Cl)ccc1NCCNc1ncc(C(F)(F)F)cc1Cl	.	.	43	.	.	.	.
Cc1ccc2c(CN3CCN(c4ccc(Cl)c(Cl)c4)CC3)cc(=O)oc2c1	/	.	.	/	/	/	/
COc1ccc(NS(=O)(=O)NC(=O)c2c(C)n(C)c3ccccc23)cc1	.	.	39	.	.	.	.
CN(C)c1oc(-c2cccs2)nc1C#N	.	.	.	.	.	.	/
CCNC(=O)C1(C)CCN1Cc1cc(-c2ccccc2)n(C)n1 (centres undefined)	/	.	.	/	/	/	/
C=CCn1ccc(=NC=C(C#N)C#N)c2ccccc21	.	.	45	.	.	.	.
Oc1sc(C=Nc2ccc(F)cc2)c2ccccc12	.	.	.	.	.	.	/
COc1cc2c(c(OC)c1OC)C(=O)C(=Cc1ccccc1)O2	/	.	.	/	/	/	/
O=C1c2ccccc2C(=O)c2c1ccc1c(=O)n(C3CCCCC3)[nH]c21	.	.	.	.	.	.	/
CCCNC(=O)CN(C)C(=O)c1n[nH]c2ccccc12	.	.	43.0	.	.	.	.
CC(C)c1ccc(NC(=O)CSc2nc3ccsc3c(=O)n2CCC(=O)O)cc1	.	.	.	.	.	.	/
CC1(C(=O)NS(=O)(=O)Cc2cccc(Cl)c2)CCN1C(=O)c1ccc(C2CCCCC2)cc1 (centres undefined)	/	.	.	/	/	/	/
CCCSc1cc(NCCOC(C)=O)c([N+](=O)[O-])c2nonc12	.	.	.	.	?	.	/
